In ChEMBL document CHEMBL2321864, “Rapid discovery of a novel series of Abl kinase inhibitors by application of an integrated microfluidic synthesis and screening platform” (J Med Chem, 2013):
pIC50: −log10 of the molar value.

How the values were obtained:
[1] = molecular target: Tyrosine-protein kinase ABL1 (Homo sapiens, UniProt P00519, T315I); experiment: Inhibition of Abl1 kinase T315I mutant (unknown origin)
In short: (§1)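 Biochemical inhibition assays run by a contract screening service as a panel: ABL1 mutants H396P, M351T, Q252H, T315I and Y253F, plus P38α/MAPK14.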

[2] = molecular target: T1, Tyrosine-protein kinase ABL1 (Homo sapiens, UniProt P00519); experiment: Inhibition of wild type Abl1 kinase (unknown origin)
[3] = molecular target: Mitogen-activated protein kinase 14 (Homo sapiens, UniProt Q16539); experiment: Inhibition of P38alpha (unknown origin); in short: as §1
Sequence of Mitogen-activated protein kinase 14 (Q16539 whole entry): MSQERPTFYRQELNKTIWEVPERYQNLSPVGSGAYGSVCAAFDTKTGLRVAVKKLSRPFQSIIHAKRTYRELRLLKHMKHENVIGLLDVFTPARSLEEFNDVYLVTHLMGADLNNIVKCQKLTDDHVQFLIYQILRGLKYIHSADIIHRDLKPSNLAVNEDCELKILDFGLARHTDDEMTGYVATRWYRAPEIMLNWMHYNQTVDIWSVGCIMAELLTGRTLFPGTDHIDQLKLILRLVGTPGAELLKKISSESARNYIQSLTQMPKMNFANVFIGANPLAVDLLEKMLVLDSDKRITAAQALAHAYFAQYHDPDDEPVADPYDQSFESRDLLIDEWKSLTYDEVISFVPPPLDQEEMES

[4] = molecular target: T1, Tyrosine-protein kinase ABL1; experiment: Inhibition of Abl1 kinase (unknown origin) using Tyr 6 peptide as substrate assessed as residual enzyme activity after every 10 secs measured for 10 mins
[5] = molecular target: Tyrosine-protein kinase ABL1 (Homo sapiens, UniProt P00519, H396P); experiment: Inhibition of Abl1 kinase H396P mutant (unknown origin); in short: as §1
[6] = molecular target: T2, Tyrosine-protein kinase ABL2 (Homo sapiens, UniProt P42684); experiment: Inhibition of Abl2 kinase (unknown origin) using Tyr 6 peptide as substrate assessed as residual enzyme activity after every 10 secs measured for 10 mins
T2 sequence (P42684 whole entry): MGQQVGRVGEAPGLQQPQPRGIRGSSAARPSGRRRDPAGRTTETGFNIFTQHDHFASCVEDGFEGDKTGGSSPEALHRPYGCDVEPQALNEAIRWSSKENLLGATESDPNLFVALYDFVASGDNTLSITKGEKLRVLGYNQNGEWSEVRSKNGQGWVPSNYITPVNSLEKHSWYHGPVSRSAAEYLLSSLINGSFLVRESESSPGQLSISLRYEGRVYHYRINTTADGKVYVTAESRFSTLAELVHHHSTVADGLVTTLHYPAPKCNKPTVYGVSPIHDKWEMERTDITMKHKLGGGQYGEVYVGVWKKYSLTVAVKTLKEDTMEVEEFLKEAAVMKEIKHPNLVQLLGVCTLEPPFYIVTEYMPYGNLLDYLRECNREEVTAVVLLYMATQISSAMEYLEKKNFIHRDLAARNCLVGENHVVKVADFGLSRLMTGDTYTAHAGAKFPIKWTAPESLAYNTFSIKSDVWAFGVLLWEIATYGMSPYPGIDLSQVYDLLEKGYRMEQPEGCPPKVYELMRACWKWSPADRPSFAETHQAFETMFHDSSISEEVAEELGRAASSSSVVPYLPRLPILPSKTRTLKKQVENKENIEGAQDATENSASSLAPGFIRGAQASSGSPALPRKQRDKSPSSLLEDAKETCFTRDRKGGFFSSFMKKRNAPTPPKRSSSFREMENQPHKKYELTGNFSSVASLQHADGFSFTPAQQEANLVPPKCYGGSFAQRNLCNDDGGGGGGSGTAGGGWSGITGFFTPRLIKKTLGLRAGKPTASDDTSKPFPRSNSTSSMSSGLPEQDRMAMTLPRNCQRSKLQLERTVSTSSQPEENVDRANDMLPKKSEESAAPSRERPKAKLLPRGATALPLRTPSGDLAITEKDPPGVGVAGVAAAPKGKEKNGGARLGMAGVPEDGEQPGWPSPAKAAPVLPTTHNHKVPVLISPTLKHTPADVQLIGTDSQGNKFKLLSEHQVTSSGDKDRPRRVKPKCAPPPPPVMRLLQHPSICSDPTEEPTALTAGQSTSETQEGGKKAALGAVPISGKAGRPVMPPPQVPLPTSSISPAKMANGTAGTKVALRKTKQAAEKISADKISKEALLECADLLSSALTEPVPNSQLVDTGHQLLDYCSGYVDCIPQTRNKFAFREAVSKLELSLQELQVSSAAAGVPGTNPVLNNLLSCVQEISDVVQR

[7] = Apparent permeability of the compound by PAMPA assay; format: ADME
In short: (§2)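 In vitro ADME run by a contract lab: human microsomal stability and parallel artificial membrane permeability assay (PAMPA).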

[8] = molecular target: Tyrosine-protein kinase ABL1 (Homo sapiens, UniProt P00519, Q252H); experiment: Inhibition of Abl1 kinase Q252H mutant (unknown origin); in short: as §1
[9] = molecular target: Tyrosine-protein kinase ABL1 (Homo sapiens, UniProt P00519, M351T); experiment: Inhibition of Abl1 kinase M351T mutant (unknown origin); in short: as §1
[10] = Intrinsic clearance in human liver microsomes; format: ADME, Microsome; details: read-out: CLH; in short: as §2
[11] = molecular target: Tyrosine-protein kinase ABL1 (Homo sapiens, UniProt P00519, Y253F); experiment: Inhibition of Abl1 kinase Y253F mutant (unknown origin); in short: as §1
[12] = molecular target: T2, Tyrosine-protein kinase ABL2; experiment: Inhibition of Abl2 kinase (unknown origin) using Tyr 6 peptide as substrate assessed as residual enzyme activity after every 10 secs measured for 10 mins by platform assay
[13] = molecular target: T1, Tyrosine-protein kinase ABL1; experiment: Inhibition of Abl1 kinase (unknown origin) using Tyr 6 peptide as substrate assessed as residual enzyme activity after every 10 secs measured for 10 mins by platform assay

Cc1ccc(C(=O)Nc2ccc(CN3CCN(C)CC3)c(C(F)(F)F)c2)cc1C#Cc1cncc2nccn12
pIC50 [1]: 9.40 | pIC50 [2]: 9.22 | pIC50 [3]: 7.37 | pIC50 [4]: 9.00 | pIC50 [5]: 9.52 | pIC50 [6]: 9.00 | Papp [7]: 26 ×10⁻⁶ cm/s | pIC50 [8]: 9.30 | pIC50 [9]: 9.52 | microsomal CLint [10]: 90 µL/min/mg | pIC50 [11]: 9.52 | pIC50 [12]: 8.70 | pIC50 [13]: 9.70

CN1CCN(Cc2ccc(NC(=O)Nc3cc(C#Cc4cnc5cnccn45)n(C)n3)cc2C(F)(F)F)CC1
pIC50 [1]: 9.10 | pIC50 [2]: 9.00 | pIC50 [3]: 7.46 | pIC50 [4]: 8.15 | pIC50 [5]: 9.52 | pIC50 [6]: 8.00 | Papp [7]: 0.2 ×10⁻⁶ cm/s | pIC50 [8]: 9.00 | pIC50 [9]: 9.30 | microsomal CLint [10]: 51 µL/min/mg | pIC50 [11]: 9.40 | pIC50 [12]: 8.52 | pIC50 [13]: 9.40

CN1CCN(Cc2ccc(NC(=O)Nc3cc(C#Cc4cnc5cccnn45)n(C)n3)cc2C(F)(F)F)CC1
pIC50 [1]: 9.40 | pIC50 [2]: 9.00 | pIC50 [3]: 7.62 | pIC50 [4]: 7.92 | pIC50 [5]: 9.70 | pIC50 [6]: 8.22 | Papp [7]: 2 ×10⁻⁶ cm/s | pIC50 [8]: 9.15 | pIC50 [9]: 9.40 | microsomal CLint [10]: 29 µL/min/mg | pIC50 [11]: 9.40 | pIC50 [12]: 7.33 | pIC50 [13]: 7.57

CN1CCN(Cc2ccc(NC(=O)Nc3cc(C#Cc4cncc5nccn45)n(C)n3)cc2C(F)(F)F)CC1
pIC50 [1]: 8.72 | pIC50 [2]: 8.80 | pIC50 [3]: 7.46 | pIC50 [4]: 7.92 | pIC50 [5]: 9.15 | pIC50 [6]: 7.82 | Papp [7]: 0.1 ×10⁻⁶ cm/s | pIC50 [8]: 8.80 | pIC50 [9]: 9.05 | microsomal CLint [10]: 76 µL/min/mg | pIC50 [11]: 9.05 | pIC50 [12]: 7.96 | pIC50 [13]: 8.70
